Laboratory results taken from ChEMBL document CHEMBL4196069 (Eur J Med Chem, 2018).
Activity calls are given as the source filed them. The rule behind the calls is not given here.

What was measured:
HL-60 = assay: Antiproliferative activity against human HL60 cells after 72 hrs by MTT assay; type: functional, cell-based; conditions: HL-60, 72 h
Outline: (§1)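 Cells pre-incubated 24 h at 37 °C in humidified 5% CO2, then exposed to compounds for 72 h. MTT (5 mg/mL) was added for 4 h, formazan was dissolved in DMSO, and OD was read at 570 nm. Vehicle control was 0.1% DMSO. IC50 was calculated from inhibition ratios as the mean ± SD of three independent experiments.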

PC-3 = assay: Antiproliferative activity against human PC3 cells after 72 hrs by MTT assay; type: functional, cell-based; conditions: PC-3, 72 h; outline: as §1
Bel-7402 [1] = assay: Antiproliferative activity against human Bel7402 cells after 72 hrs by MTT assay; type: functional, cell-based; conditions: Bel-7402, 72 h; outline: as §1
Bel7402/5-FU = assay: Antiproliferative activity against human Bel7402/5-FU cells after 72 hrs by MTT assay; type: functional, cell-based; outline: as §1
Bel-7402 [2] = assay: Cell cycle arrest in human Bel7402 cells assessed as accumulation at G1 phase at 0.125 uM after 72 hrs by propidium iodide staining-based flow cytometric method (reference value: 39.28%); type: functional
Bel-7402 [3] = assay: Cell cycle arrest in human Bel7402 cells assessed as accumulation at G2/M phase at 0.125 uM after 72 hrs by propidium iodide staining-based flow cytometric method (reference value: 23.71%); type: functional
Bel-7402 [4] = assay: Cell cycle arrest in human Bel7402 cells assessed as accumulation at S phase at 0.125 uM after 72 hrs by propidium iodide staining-based flow cytometric method (reference value: 37.02%); type: functional
Bel-7402 [5] = assay: Cell cycle arrest in human Bel7402 cells assessed as accumulation at G1 phase at 0.25 uM after 72 hrs by propidium iodide staining-based flow cytometric method (reference value: 39.28%); type: functional
Bel-7402 [6] = assay: Cell cycle arrest in human Bel7402 cells assessed as accumulation at S phase at 0.25 uM after 72 hrs by propidium iodide staining-based flow cytometric method (reference value: 37.02%); type: functional
Bel-7402 [7] = assay: Cell cycle arrest in human Bel7402 cells assessed as accumulation at G1 phase at 0.5 uM after 72 hrs by propidium iodide staining-based flow cytometric method (reference value: 39.28%); type: functional
Bel-7402 [8] = assay: Cell cycle arrest in human Bel7402 cells assessed as accumulation at G2/M phase at 0.5 uM after 72 hrs by propidium iodide staining-based flow cytometric method (reference value: 23.71%); type: functional
Bel-7402 [9] = assay: Cell cycle arrest in human Bel7402 cells assessed as accumulation at S phase at 0.5 uM after 72 hrs by propidium iodide staining-based flow cytometric method (reference value: 37.02%); type: functional
Bel-7402 [10] = assay: Induction of apoptosis in human Bel7402 cells assessed as chromatin condensation at 0.125 to 0.25 uM after 48 hrs by Hoechst 33258 staining based fluorescent microscopic method; type: functional, cell-based
Outline: (§2)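 Bel-7402 cells were seeded and grown 24 h, treated at 0.125, 0.25 and 0.5 µM for 48 h, then harvested by mild trypsinization and washed in PBS. They were stained with Hoechst 33258 for 15 min at room temperature in the dark and examined by fluorescence microscopy with a DAPI filter. Untreated cells served as control.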

Bel-7402 [11] = assay: Induction of apoptosis in human Bel7402 cells assessed as rupture of cell membrane at 0.5 uM after 48 hrs by Hoechst 33258 staining based fluorescent microscopic method; type: functional; outline: as §2
Bel-7402 [12] = assay: Induction of apoptosis in human Bel7402 cells after 72 hrs by Annexin V-FITC/propidium iodide staining based flow cytometry; type: functional, cell-based
Bel-7402 [13] = assay: Induction of apoptosis in human Bel7402 cells assessed as early apoptotic cells at 0.125 uM after 72 hrs by Annexin V-FITC/propidium iodide staining based flow cytometry (reference value: 1.65%); type: functional
Bel-7402 [14] = assay: Induction of apoptosis in human Bel7402 cells assessed as necrotic cells at 0.125 uM after 72 hrs by Annexin V-FITC/propidium iodide staining based flow cytometry (reference value: 13.05%); type: functional
Bel-7402 [15] = assay: Induction of apoptosis in human Bel7402 cells assessed as viable cells at 0.125 uM after 72 hrs by Annexin V-FITC/propidium iodide staining based flow cytometry (reference value: 82.48%); type: functional; conditions: Bel-7402, 72 h, read-out: Activity
Bel-7402 [16] = assay: Induction of apoptosis in human Bel7402 cells assessed as necrotic cells at 0.25 uM after 72 hrs by Annexin V-FITC/propidium iodide staining based flow cytometry (reference value: 13.05%); type: functional
Bel-7402 [17] = assay: Induction of apoptosis in human Bel7402 cells assessed as viable cells at 0.25 uM after 72 hrs by Annexin V-FITC/propidium iodide staining based flow cytometry (reference value: 82.48%); type: functional; conditions: Bel-7402, 72 h, read-out: Activity
Bel-7402 [18] = assay: Induction of apoptosis in human Bel7402 cells assessed as early apoptotic cells at 0.5 uM after 72 hrs by Annexin V-FITC/propidium iodide staining based flow cytometry (reference value: 1.65%); type: functional
Bel-7402 [19] = assay: Induction of apoptosis in human Bel7402 cells assessed as necrotic cells at 0.5 uM after 72 hrs by Annexin V-FITC/propidium iodide staining based flow cytometry (reference value: 13.05%); type: functional
Bel-7402 [20] = assay: Induction of apoptosis in human Bel7402 cells assessed as viable cells at 0.5 uM after 72 hrs by Annexin V-FITC/propidium iodide staining based flow cytometry (reference value: 82.48%); type: functional; conditions: Bel-7402, 72 h, read-out: Activity
Bel-7402 [21] = assay: Upregulation of Bax level in human Bel7402 cells after 72 hrs by Western blot analysis; type: functional, cell-based
Outline: (§3)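 Bel-7402 cells were treated for 72 h at the indicated concentrations (0.125–0.5 µM) and lysed. Lysates were cleared at 14,000 g for 10 min at 4 °C, and 25 µg protein per lane was run on 10% SDS-PAGE and transferred to nitrocellulose. Membranes were blocked in 5% milk, probed overnight at 4 °C with monoclonal antibodies, and detected by ECL. Densitometry was normalized to GAPDH.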

Bel-7402 [22] = assay: Downregulation of Bcl-2 level in human Bel7402 cells after 72 hrs by Western blot analysis; type: functional, cell-based; outline: as §3
Bel-7402 [23] = assay: Upregulation of caspase-3 level in human Bel7402 cells at 0.125 to 0.5 uM after 72 hrs by Western blot analysis; type: functional, cell-based; outline: as §3
Bel-7402 [24] = assay: Induction of cyto-c accumulation in human Bel7402 cells cytosol at 0.125 to 0.5 uM after 72 hrs by Western blot analysis; type: functional, cell-based; outline: as §3
Bel-7402 [25] = assay: Upregulation of p53 level in human Bel7402 cells after 72 hrs by Western blot analysis; type: functional, cell-based; outline: as §3
Bel-7402 [26] = assay: Induction of mitochondrial membrane depolarization in human Bel7402 cells assessed as cell with intact mitochondrial membrane potential at 0.125 uM after 24 to 48 hrs by JC-1 staining based flow cytometric analysis (reference value: 98.83%); type: functional
Bel-7402 [27] = assay: Induction of mitochondrial membrane depolarization in human Bel7402 cells assessed as cells with mitochondrial membrane potential loss at 0.125 uM after 24 to 48 hrs by JC-1 staining based flow cytometric analysis (reference value: 6.17%); type: functional
Bel-7402 [28] = assay: Induction of mitochondrial membrane depolarization in human Bel7402 cells assessed as cells with mitochondrial membrane potential loss at 0.25 uM after 24 to 48 hrs by JC-1 staining based flow cytometric analysis (reference value: 6.17%); type: functional

In the case of `C[C@H]1CCC/C=C/[C@@H]2C[C@H](O)C[C@H]2[C@H](OC(=O)c2ccc(N(CCCl)CCCl)cc2)/C=C/C(=O)O1`, the IC50 (HL-60) is reported as 4480 nM, the IC50 (PC-3) is reported as 9370 nM and the IC50 (Bel-7402 [1]) is reported as 250 nM. The IC50 (Bel7402/5-FU) was 840 nM, the Activity (Bel-7402 [2]) was 43.8% and the Activity (Bel-7402 [3]) was 19.92%. The Activity (Bel-7402 [4]) was 36.28%, the Activity (Bel-7402 [5]) was 54.26% and the Activity (Bel-7402 [6]) was 32.48%. For the same compound, the Activity (Bel-7402 [7]) was 58.17%, the Activity (Bel-7402 [8]) was 11.69% and the Activity (Bel-7402 [9]) was 30.14%. The Activity (Bel-7402 [10]) was “Active”, the Activity (Bel-7402 [11]) was “Active” and the Activity (Bel-7402 [12]) was “Dose-dependent effect”. The Activity (Bel-7402 [13]) was 10.49%, the Activity (Bel-7402 [14]) was 3.45% and the viability at 0.125 µM (Bel-7402 [15]) was 80.6%. It also gave an Activity (Bel-7402 [16]) of 3.21%, a viability at 0.25 µM (Bel-7402 [17]) of 62.9% and an Activity (Bel-7402 [18]) of 39.11%. For the same compound, the Activity (Bel-7402 [19]) was 3.87%, the viability at 0.5 µM (Bel-7402 [20]) was 38.5% and the Activity (Bel-7402 [21]) was “Dose-dependent effect”. For the same compound, the Activity (Bel-7402 [22]) was “Dose-dependent effect”, the Activity (Bel-7402 [23]) was “Active” and the Activity (Bel-7402 [24]) was “Active”. The Activity (Bel-7402 [25]) was “Dose-dependent effect”, the Activity (Bel-7402 [26]) was 83.63% and the Activity (Bel-7402 [27]) was 16.06%. It also gave an Activity (Bel-7402 [28]) of 29.5%.
